Measured values published in EPA's CvTdb concentration-time database.

Legend:
human [1] = assay: concentration in blood after dosing; negative times count back from the end of exposure; details: dosed: methylethylketone, inhalation, duration: 4 hr, male
How it was run: (§1)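 Sampling and analytical methods are those of each source and frequently went unreported. The concentration-versus-time and amount-versus-time points were compiled from published in vivo toxicokinetic studies and two structured collections. Most were digitised from plot screenshots with WebPlotDigitizer, with others copied from tables, in the reported units.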

Rat [2] = assay: concentration in plasma after dosing; details: dosed: Isoeugenol, 17 mg/kg, oral, Male, F344/N
Rat [3] = assay: concentration in plasma after dosing; details: 10 min; dosed: Isoeugenol; 17 mg/kg; oral; Male; F344/N
Rat [4] = assay: concentration in plasma after dosing; details: dosed: Isoeugenol, 17 mg/kg, oral, Male, F344/N; remark: listed apart in the source
Rat [5] = assay: concentration in plasma after dosing; details: dosed: Isoeugenol, 17 mg/kg, oral, Female, F344/N
Rat [6] = assay: concentration in plasma after dosing; details: dosed: Tetralin, 20 mg/kg, iv, Female, Harlan Sprague Dawley
Rat [7] = assay: concentration in plasma after dosing; details: dosed: Tetralin, 2 mg/kg, iv, Male, F344
Rat [8] = assay: concentration in plasma after dosing; details: dosed: Tetralin, 2 mg/kg, iv, Male, F344; remark: listed apart in the source
Rat [9] = assay: concentration in plasma after dosing; details: 2 h; dosed: Tetralin; 2 mg/kg; iv; Male; F344
Rat [10] = assay: concentration in plasma after dosing; details: dosed: Tetralin, 20 mg/kg, iv, Female, Harlan Sprague Dawley; remark: listed apart in the source
Rat [11] = assay: concentration in plasma after dosing; details: dosed: Tetralin, 2 mg/kg, iv, Male, Harlan Sprague Dawley
human [12] = assay: concentration in blood after dosing; details: dosed: styrene, 80 ppm, inhalation, duration: 6 hr
How it was run: as §1

rat [13] = assay: concentration in blood after dosing; details: dosed: styrene, 3000 ppm, dermal, duration: 4 hr, male, F344

CCC(C)=O [methylethylketone]
human [1]
Details	concentration in blood [µM]
0.1373 h, 400 ppm	216
0.1381 h, 200 ppm	70.4
0.1632 h, 25 ppm	2.96
0.1664 h, 25 ppm	3.3
0.3028 h, 200 ppm	74.4
0.3068 h, 400 ppm	201
0.3094 h, 200 ppm	54.5
0.3251 h, 25 ppm	2.53
0.3266 h, 25 ppm	2.69
0.4719 h, 200 ppm	65.3
0.4774 h, 25 ppm	2.09
0.4845 h, 200 ppm	49.1
0.4885 h, 25 ppm	2.26
0.9614 h, 200 ppm	40.1
0.9652 h, 200 ppm	50.5
0.9754 h, 400 ppm	150
0.9842 h, 25 ppm	1.52
0.985 h, 25 ppm	1.61
1.481 h, 200 ppm	44.7
1.482 h, 200 ppm	22.9
1.484 h, 400 ppm	121
1.968 h, 200 ppm	25.4
1.969 h, 200 ppm	17.2
1.978 h, 400 ppm	115
1.982 h, 25 ppm	0.771
1.983 h, 25 ppm	0.828
2.965 h, 200 ppm	24.3
2.966 h, 200 ppm	14.6
2.966 h, 400 ppm	98.4
2.996 h, 25 ppm	0.635
3 h, 25 ppm	0.521
3.971 h, 200 ppm	9.24
3.974 h, 200 ppm	5.93
4.006 h, 25 ppm	0.63
4.01 h, 25 ppm	0.532
4.323 h, 400 ppm	48
4.987 h, 400 ppm	33.2
5.414 h, 200 ppm	3.68
5.418 h, 200 ppm	2.75
7.74 h, 200 ppm	1.75
28 min, 400 ppm	171

human [1], during exposure
Details	concentration in blood [µM]
-122 s, 25 ppm	4.68
-83 s, 200 ppm	100
-69 s, 25 ppm	4.74
-46 s, 400 ppm	230
-3.994 h, 25 ppm	0.18
-3.993 h, 25 ppm	0.263
-3.835 h, 25 ppm	1.85
-3.83 h, 400 ppm	47.8
-3.827 h, 25 ppm	2.22
-3.739 h, 200 ppm	24.1
-3.681 h, 25 ppm	2.14
-3.67 h, 25 ppm	2.79
-3.661 h, 400 ppm	68.3
-3.508 h, 25 ppm	2.38
-3.505 h, 25 ppm	2.71
-3.477 h, 400 ppm	80
-3.248 h, 200 ppm	54.2
-3.243 h, 200 ppm	41.8
-2.997 h, 25 ppm	3.29
-2.993 h, 25 ppm	2.68
-2.992 h, 400 ppm	112
-2.506 h, 200 ppm	55
-2.505 h, 200 ppm	58.5
-2.503 h, 400 ppm	162
-2.017 h, 25 ppm	3.04
-2.012 h, 25 ppm	3.56
-1.994 h, 400 ppm	177
-1.527 h, 200 ppm	81.5
-1.508 h, 200 ppm	69.5
-1.022 h, 25 ppm	4.44
-1.012 h, 25 ppm	4.01
-1.006 h, 400 ppm	215
-1 min, 200 ppm	93
-0.7876 h, 200 ppm	88.3
-0.7835 h, 200 ppm	86.7

C/C=C/c1ccc(O)c(OC)c1 [Isoeugenol]
Details	concentration in plasma [ng/mL]
Rat [2], 1 h	28.4
Rat [2], 3 h	68.6
Rat [4], 0.75 h	32.4
Rat [4], 2 h	77.9
Rat [5], 0.5 h	162
Rat [5], 4 h	33.5

Details	concentration in plasma [ng/mL]
Rat [3]	209

c1ccc2c(c1)CCCC2 [Tetralin]
Details	concentration in plasma [µg/g]
Rat [6], 0.25 h	10.9
Rat [6], 6 h	0.111
Rat [7], 4 h	0.00972
Rat [7], 308 s	1.77
Rat [8], 0.505 h	0.246
Rat [8], 8 h	0.00426
Rat [10], 0.25 h	11.4
Rat [10], 6 h	0.104
Rat [11], 0.75 h	0.0729
Rat [11], 12 h	0.00211

Details	concentration in plasma [µg/g]
Rat [9]	0.0337

C=Cc1ccccc1 [styrene]
Details	concentration in blood [ng/mL]
human [12], 0.7751 h	429
human [12], 2.296 h	742
human [12], 4.093 h	759
human [12], 5.217 h	777
human [12], 6.069 h	904
human [12], 6.347 h	484
human [12], 7.03 h	241
human [12], 7.933 h	178
human [12], 10.01 h	92.2
human [12], 11.99 h	61.1
human [12], 14.2 h	52.4
human [12], 18.16 h	34.7
human [12], 23.1 h	26.7
human [12], 29.98 h	18.5
human [12], 46.98 h	10.1
rat [13], 0.5 h	2860
rat [13], 1 h	8010
rat [13], 2 h	4910
rat [13], 3 h	11300
rat [13], 4 h	10200
